1 compound from ChEMBL document CHEMBL1155944 (J Med Chem, 2008) can be followed below.

Molecules are shown by their SMILES. pEC50, pIC50: −log10 of the molar value.

The target in assay [1] is Gamma-aminobutyric acid receptor subunit alpha-3 (Rattus norvegicus, UniProt P18508+P20236+P63079). Briefly: Agonist activity at rat recombinant GABAA alpha-3-beta-3-gamma-2 receptor expressed in HEK293 cells assessed as normalization of GABA-induced current by whole cell patch-clamp technique. It counts as functional, cell-based. In outline:
(§1)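 HEK293 cells transiently co-transfected (calcium phosphate) with rat αi, β3 and γ2S cDNAs plus EGFP marker; recorded 2 days later by whole-cell patch clamp in HEPES saline pH 7.35.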
In general terms: Patch clamp records ionic current or voltage across a cell membrane.

The target in assay [2] is Gamma-aminobutyric acid receptor subunit alpha-4 (Rattus norvegicus, UniProt P18508+P28471+P63079). Briefly: Agonist activity at rat recombinant GABAA alpha-4-beta-3-gamma-2 receptor expressed in HEK293 cells assessed as normalization of GABA-induced current by whole cell patch-clamp technique. Type of assay: functional, cell-based. The method, boiled down:
as §1

Assay [3] concerns the target GABA A receptor alpha-5/beta-3/gamma-2 (Rattus norvegicus, UniProt P18508+P19969+P63079). Briefly: Agonist activity at rat recombinant GABAA alpha-5-beta-3-gamma-2 receptor expressed in HEK293 cells assessed as normalization of GABA-induced current by whole cell patch-clamp technique. It counts as functional, cell-based. The method, boiled down: as §1
The target of assay [4] is Gamma-aminobutyric acid receptor subunit alpha-6 (Rattus norvegicus, UniProt P18508+P30191+P63079). As to the kind of experiment: Agonist activity at rat recombinant GABAA alpha-6-beta-3-gamma-2 receptor expressed in HEK293 cells assessed as normalization of GABA-induced current by whole cell patch-clamp technique. It counts as functional, cell-based. In outline: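 HEK293 cells transiently transfected by calcium phosphate with rat α6 (2 μg), β3 (0.4 μg) and γ2S (0.3 μg) cDNAs plus 1 μg EGFP vector per plate. Whole-cell patch clamp was done 2 days later on EGFP-positive cells in HEPES saline at pH 7.35. Compound was applied alone by fast perfusion at 1, 10, 100 and 1000 μM.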

Assay [5] deals with Gamma-aminobutyric acid receptor subunit alpha-6 (Rattus norvegicus) (UniProt P30191). Briefly: Displacement of [3H]Muscimol from GABAAalpha6 receptor in Sprague-Dawley rat brain cerebellum membrane at 1 mM. It counts as tissue-based. In outline: (§2)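 Well-washed membranes from adult male Sprague-Dawley rat cortex or cerebellum (50–200 μg protein). Incubated 60 min on ice in 50 mM Tris/citrate, pH 7.3, with 6 nM [3H]muscimol and test compound. […] Filtered and counted by scintillation. IC50 and pseudo-Hill coefficient obtained by nonlinear regression.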

Assay [6] is filed under the species Rattus norvegicus. As to the kind of experiment: Displacement of [3H]Muscimol from GABAA alpha-1-alpha-5 receptor in Sprague-Dawley rat brain cortex membrane at 100 uM. In outline: as §2
In general terms: Loss of bound radioactivity is the signal in a displacement assay; it reports binding, not function.

For assay [7], the species on record is Rattus norvegicus. As to the kind of experiment: Displacement of [3H]Muscimol from GABAA alpha-1-alpha-5 receptor in Sprague-Dawley rat brain cortex membrane at 1 mM. In outline: as §2
Assay [8] concerns the target Gamma-aminobutyric acid receptor subunit alpha-6 (Rattus norvegicus) (UniProt P30191). Briefly: Displacement of [3H]Muscimol from GABAAalpha6 receptor in Sprague-Dawley rat brain cerebellum membrane at 100 uM. It counts as tissue-based. The method, boiled down: as §2
Assay [9] can be described thus: (§3) Displacement of [3H]Muscimol from GABAA alpha-1-alpha-5 receptor in Sprague-Dawley rat brain cortex membrane. In outline:
as §2

The species named for assay [10] is Rattus norvegicus. The description is as §3. In outline:
as §2

The target in assay [11] is Gamma-aminobutyric acid receptor subunit alpha-6 (Rattus norvegicus) (UniProt P30191). Briefly: (§4) Displacement of [3H]Muscimol from GABAAalpha6 receptor in Sprague-Dawley rat brain cerebellum membrane. It counts as tissue-based. In outline: as §2
The target in assay [12] is Gamma-aminobutyric acid receptor subunit alpha-6 (Rattus norvegicus, UniProt P30191). The assay is described as §4. It counts as tissue-based. In outline: as §2
Assay [13] has as its target Gamma-aminobutyric acid receptor subunit alpha-6 (Rattus norvegicus) (UniProt P30191). Briefly: Intrinsic activity at recombinant rat GABAA alpha-6-beta-3-gamma-2 receptor expressed in HEK293 cells assessed as induction of current at 1 mM by whole-cell patch-clamp technique relative to GABA. Type of assay: cell-based. The method, boiled down:
(§5)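 Rat αiβ3γ2S receptors transiently expressed in HEK293 cells, with EGFP marking transfected cells, recorded 2 days after transfection. Whole-cell patch clamp in HEPES saline, pH 7.35. Drug applied alone at 1, 10, 100 and 1000 μM. […] Data from at least four cells.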

The target of assay [14] is GABA A receptor alpha-5/beta-3/gamma-2 (Rattus norvegicus) (UniProt P18508+P19969+P63079). As to the kind of experiment: Intrinsic activity at recombinant rat GABAA alpha-5-beta-3-gamma-2 receptor expressed in HEK293 cells assessed as induction of current at 1 mM by whole-cell patch-clamp technique relative to GABA. Type of assay: cell-based. The method, boiled down:
as §5

Assay [15] deals with Gamma-aminobutyric acid receptor subunit alpha-4 (Rattus norvegicus) (UniProt P28471). Briefly: Intrinsic activity at recombinant rat GABAA alpha-4-beta-3-gamma-2 receptor expressed in HEK293 cells assessed as induction of current at 1 mM by whole-cell patch-clamp technique relative to GABA. Type of assay: cell-based. In outline:
as §5

Assay [16] concerns the target GABA-A receptor; alpha-1/beta-2/gamma-2 (Rattus norvegicus) (UniProt P18508+P62813+P63138). Briefly: Intrinsic activity at recombinant rat GABAA alpha-1-beta-3-gamma-2 receptor expressed in HEK293 cells assessed as induction of current at 1 mM by whole-cell patch-clamp technique relative to GABA. Type of assay: cell-based. The method, boiled down:
as §5

For assay [17], the target named is GABA A receptor alpha-2/beta-2/gamma-2 (Rattus norvegicus) (UniProt P18508+P23576+P63138). As to the kind of experiment: Intrinsic activity at recombinant rat GABAA alpha-2-beta-3-gamma-2 receptor expressed in HEK293 cells assessed as induction of current at 1 mM by whole-cell patch-clamp technique relative to GABA. Type of assay: cell-based. In outline: as §5

For assay [18], the target named is Gamma-aminobutyric acid receptor subunit alpha-3 (Rattus norvegicus) (UniProt P20236). Briefly: Intrinsic activity at recombinant rat GABAA alpha-3-beta-3-gamma-2 receptor expressed in HEK293 cells assessed as induction of current at 1 mM by whole-cell patch-clamp technique relative to GABA. It counts as cell-based. The method, boiled down:
as §5

Gamma-aminobutyric acid receptor subunit alpha-6 (Rattus norvegicus), sequence (P30191 whole entry): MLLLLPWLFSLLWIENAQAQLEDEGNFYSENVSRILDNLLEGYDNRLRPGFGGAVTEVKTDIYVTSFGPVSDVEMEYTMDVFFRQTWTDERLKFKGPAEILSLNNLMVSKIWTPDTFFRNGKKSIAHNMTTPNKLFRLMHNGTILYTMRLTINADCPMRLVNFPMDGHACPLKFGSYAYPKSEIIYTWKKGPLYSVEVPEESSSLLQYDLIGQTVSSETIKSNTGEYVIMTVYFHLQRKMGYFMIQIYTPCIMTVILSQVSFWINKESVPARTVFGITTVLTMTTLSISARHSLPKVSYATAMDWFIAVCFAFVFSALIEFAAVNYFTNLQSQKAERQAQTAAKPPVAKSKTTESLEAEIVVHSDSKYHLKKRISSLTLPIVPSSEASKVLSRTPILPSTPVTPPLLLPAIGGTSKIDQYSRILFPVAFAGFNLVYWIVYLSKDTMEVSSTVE
Gamma-aminobutyric acid receptor subunit alpha-6 (Rattus norvegicus, UniProt P30191), sequence (P30191 whole entry): as above
Gamma-aminobutyric acid receptor subunit alpha-6 (Rattus norvegicus, UniProt P18508+P30191+P63079), sequence (P30191 whole entry, the tested form may be a part, one chain of several): as the sequence (P30191 whole entry) above
Gamma-aminobutyric acid receptor subunit alpha-4, sequence (P28471 whole entry, one chain of several): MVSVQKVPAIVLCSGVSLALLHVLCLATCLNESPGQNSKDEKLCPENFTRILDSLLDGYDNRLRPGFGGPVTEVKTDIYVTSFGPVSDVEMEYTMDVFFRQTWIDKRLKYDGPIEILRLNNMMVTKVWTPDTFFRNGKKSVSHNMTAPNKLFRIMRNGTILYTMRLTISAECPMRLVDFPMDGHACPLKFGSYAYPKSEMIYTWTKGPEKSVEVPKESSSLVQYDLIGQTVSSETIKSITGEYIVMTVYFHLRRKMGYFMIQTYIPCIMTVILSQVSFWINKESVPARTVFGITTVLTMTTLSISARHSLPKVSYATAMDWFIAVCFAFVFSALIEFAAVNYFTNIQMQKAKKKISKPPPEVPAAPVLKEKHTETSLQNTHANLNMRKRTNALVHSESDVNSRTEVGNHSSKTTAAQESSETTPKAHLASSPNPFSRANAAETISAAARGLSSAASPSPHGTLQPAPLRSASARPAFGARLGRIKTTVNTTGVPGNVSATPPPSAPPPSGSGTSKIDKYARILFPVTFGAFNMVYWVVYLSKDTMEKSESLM
Gamma-aminobutyric acid receptor subunit alpha-4 (Rattus norvegicus), sequence (P28471 whole entry): as the sequence (P28471 whole entry, one chain of several) above
Gamma-aminobutyric acid receptor subunit alpha-3 (Rattus norvegicus), sequence (P20236 whole entry): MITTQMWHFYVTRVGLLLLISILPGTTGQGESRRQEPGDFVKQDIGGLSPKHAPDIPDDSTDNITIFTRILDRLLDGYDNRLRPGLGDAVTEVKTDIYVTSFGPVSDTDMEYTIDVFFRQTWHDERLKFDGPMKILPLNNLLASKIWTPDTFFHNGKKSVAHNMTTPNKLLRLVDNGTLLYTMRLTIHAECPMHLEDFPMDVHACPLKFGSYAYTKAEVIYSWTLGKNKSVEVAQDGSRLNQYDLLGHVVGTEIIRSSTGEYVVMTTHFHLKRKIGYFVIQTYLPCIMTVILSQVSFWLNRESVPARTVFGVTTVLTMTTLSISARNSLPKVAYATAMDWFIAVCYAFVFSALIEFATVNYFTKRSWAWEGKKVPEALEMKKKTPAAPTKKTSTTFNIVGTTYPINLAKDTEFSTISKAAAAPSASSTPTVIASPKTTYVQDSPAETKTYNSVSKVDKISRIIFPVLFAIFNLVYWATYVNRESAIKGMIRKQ
Gamma-aminobutyric acid receptor subunit alpha-3, sequence (P20236 whole entry, one chain of several): as the sequence (P20236 whole entry) above
GABA A receptor alpha-5/beta-3/gamma-2, sequence (P18508 whole entry): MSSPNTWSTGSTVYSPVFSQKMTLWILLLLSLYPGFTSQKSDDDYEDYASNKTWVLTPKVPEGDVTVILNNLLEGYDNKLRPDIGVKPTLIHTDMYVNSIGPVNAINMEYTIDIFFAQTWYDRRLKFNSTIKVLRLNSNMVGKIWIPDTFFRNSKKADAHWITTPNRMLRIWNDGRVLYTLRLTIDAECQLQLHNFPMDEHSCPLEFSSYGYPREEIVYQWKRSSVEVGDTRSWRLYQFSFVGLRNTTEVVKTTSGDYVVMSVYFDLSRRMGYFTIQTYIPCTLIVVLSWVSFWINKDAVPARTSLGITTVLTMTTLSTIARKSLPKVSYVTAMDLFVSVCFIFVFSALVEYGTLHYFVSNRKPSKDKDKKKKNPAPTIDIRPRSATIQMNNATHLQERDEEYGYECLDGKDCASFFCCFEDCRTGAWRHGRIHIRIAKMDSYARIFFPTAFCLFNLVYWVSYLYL
GABA A receptor alpha-5/beta-3/gamma-2, sequence (P19969 whole entry): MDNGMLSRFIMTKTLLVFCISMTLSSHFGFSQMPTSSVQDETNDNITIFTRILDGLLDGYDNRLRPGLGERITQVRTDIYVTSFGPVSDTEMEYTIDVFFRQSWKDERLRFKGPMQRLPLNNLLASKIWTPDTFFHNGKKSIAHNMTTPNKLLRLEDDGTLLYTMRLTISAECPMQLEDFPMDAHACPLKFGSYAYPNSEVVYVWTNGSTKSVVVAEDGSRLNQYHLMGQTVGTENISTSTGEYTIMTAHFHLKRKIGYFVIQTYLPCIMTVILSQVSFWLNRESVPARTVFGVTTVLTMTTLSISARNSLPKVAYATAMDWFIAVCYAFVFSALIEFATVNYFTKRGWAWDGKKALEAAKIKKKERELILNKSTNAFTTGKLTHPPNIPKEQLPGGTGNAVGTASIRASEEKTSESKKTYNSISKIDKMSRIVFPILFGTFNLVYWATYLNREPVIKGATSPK
GABA A receptor alpha-5/beta-3/gamma-2, sequence (P63079 whole entry): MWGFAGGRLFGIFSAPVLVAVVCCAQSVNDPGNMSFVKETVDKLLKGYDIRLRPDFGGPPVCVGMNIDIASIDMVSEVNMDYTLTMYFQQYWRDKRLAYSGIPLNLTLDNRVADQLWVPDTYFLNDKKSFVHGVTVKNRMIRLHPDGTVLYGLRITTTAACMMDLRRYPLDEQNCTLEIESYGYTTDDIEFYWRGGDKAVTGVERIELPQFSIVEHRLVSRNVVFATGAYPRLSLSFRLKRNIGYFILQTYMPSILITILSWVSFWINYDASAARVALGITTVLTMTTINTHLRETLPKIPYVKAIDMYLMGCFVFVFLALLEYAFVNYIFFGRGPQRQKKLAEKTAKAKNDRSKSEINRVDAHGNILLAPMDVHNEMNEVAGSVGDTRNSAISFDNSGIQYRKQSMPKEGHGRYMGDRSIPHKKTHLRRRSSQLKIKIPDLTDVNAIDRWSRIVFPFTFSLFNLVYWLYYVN

As to `NCc1nnc(O)o1`, the pEC50 (in general, the negative decadic logarithm of the EC50, by convention in mol/L) in [1] is 2.64; in [2] it was 3.89; in [3], 3.86; in assay [4], 4.52. Further, the inhibition – broadly, the change of the read-out against control, counted positive when it falls – in assay [5] amounted to 102%; in the assay listed under Rattus norvegicus [6], 99%; in the assay filed under Rattus norvegicus [7] it was 104%; in [8], 97%. The negative logarithm of the IC50 (pIC50) (commonly the negative decadic logarithm of the IC50, by convention in mol/L) was 5.85 in assay [9] and 5.96 in [12]. Moreover, the logIC50 in the assay filed under Rattus norvegicus [10] turned out to be 0.139; in [11] it was 0.048. The Activity in assay [13] was 1.03; in [14], 0.95; in assay [15], 0.97; in [16], 0.93; in assay [17], 0.88; in [18], 0.59.
